Reference: ChEMBL document CHEMBL1147746, “Structure-activity relationship studies of novel benzophenones leading to the discovery of a potent, next generation HIV nonnucleoside reverse transcriptase inhibitor” (J Med Chem, 2006)

Experiments:
Type in all cases: functional, organism-based
[1] = test system: Human immunodeficiency virus 1; experiment: Antiviral activity against HIV1 V106A mutant using HeLa MAGI assay; conditions: Human immunodeficiency virus 1, V106A
Summary of the method: (§1)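 HeLa CD4-LTR-β-gal cells infected with isogenic recombinant HIV-1 built on the HxB2 backbone and carrying the RT mutation (K103N, V106A or Y181C). Infection was read by a chemiluminescent β-galactosidase signal 3 days after infection. The IC50 is the concentration giving 50% inhibition of the signal relative to untreated controls. Cytotoxicity was run in parallel by CellTiter96; highest concentration mostly 0.5 µM.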

[2] = test system: Human immunodeficiency virus 1; experiment: Antiviral activity against HIV1 Y181C mutant using HeLa MAGI assay; conditions: Human immunodeficiency virus 1, Y181C; summary of the method: as §1
[3] = test system: Human immunodeficiency virus 1; experiment: Antiviral activity against HIV1 K103N mutant using HeLa MAGI assay; conditions: Human immunodeficiency virus 1, K103N; summary of the method: as §1
[4] = test system: Human immunodeficiency virus 1; experiment: Antiviral activity against HIV1 3B in MT4 cells; conditions: Human immunodeficiency virus 1, 3B
Summary of the method: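 MT4 T-cell line infected with HIV-1 IIIB (from H9/HTLV-IIIB supernatants) at 100× the inoculum giving 50% growth reduction; incubated 5 days with a range of compound concentrations. Virus cytopathic effect read by MTS staining; IC50 taken as mean of one triplicate experiment. Cytotoxicity measured in parallel on uninfected cells.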

[5] = test system: Human immunodeficiency virus 1; experiment: Antiviral activity against HIV1 HxB2 using HeLa MAGI assay; conditions: Human immunodeficiency virus 1, HxB2
Summary of the method: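 HeLa CD4-LTR-β-gal cells infected with HxB2 (from molecular clone pHxB2-D) or isogenic RT mutants; HIV-LTR-driven β-galactosidase quantified with chemiluminescent substrate 3 days post-infection. IC50 is the concentration inhibiting 50% of signal relative to untreated controls. Cytotoxicity measured in parallel by CellTiter96.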

SMILES	IC50 [1] [nM]	IC50 [2] [nM]	IC50 [3] [nM]	IC50 [4] [nM]	IC50 [5] [nM]
Cc1cc(C#N)cc(C(=O)c2cc(Cl)ccc2OCC(=O)Nc2ccc(S(N)(=O)=O)cc2C)c1	1.4	1.9	0.9		
Cc1cc(S(N)(=O)=O)ncc1NC(=O)COc1ccc(Cl)cc1C(=O)c1cc(Cl)cc(C#N)c1	10	2	5		
Cc1cc(S(N)(=O)=O)ccc1NC(=O)COc1ccc(Cl)cc1C(=O)c1cccc(C#N)c1	30	1.5	1.5		
Cc1cc(S(N)(=O)=O)ccc1NC(=O)COc1ccc(Cl)cc1C(=O)c1cc(C#N)cc(C(F)(F)F)c1	5.6	2	1.1		
Cc1cc(S(=O)(=O)N(C)C)ccc1NC(=O)COc1ccc(Cl)cc1C(=O)c1cc(F)cc(C(F)(F)F)c1			6	10	8
CNS(=O)(=O)c1ccc(NC(=O)COc2ccc(Cl)cc2C(=O)c2cc(F)cc(C(F)(F)F)c2)c(C)c1			2	8	3
Cc1cc(S(N)(=O)=O)ccc1NC(=O)COc1ccc(Cl)cc1C(=O)c1cc(N)cc(C#N)c1	18	450	140		
Cc1cc(NCCCN2CCCC2)ccc1NC(=O)COc1ccc(Cl)cc1C(=O)c1cc(F)cc(F)c1			109	18	
Cc1ccccc1NC(=O)COc1ccc(Cl)cc1C(=O)c1cc(F)cc(F)c1		25	38	25	8
Cc1cc(Cl)cc(C(=O)c2cc(Cl)ccc2OCC(=O)Nc2ccc(S(N)(=O)=O)cc2C)c1	9.4	3.3	3.6		
CCN(CC)CCCNc1ccc(NC(=O)COc2ccc(Cl)cc2C(=O)c2cc(F)cc(F)c2)c(C)c1			96	41	
COc1ccc(NC(=O)COc2ccc(Cl)cc2C(=O)c2cc(F)cc(F)c2)cn1			72		
Cc1cc(C)cc(C(=O)c2cc(Cl)ccc2OCC(=O)Nc2ccc(S(N)(=O)=O)cc2C)c1	4.2	3	3.3		
Cc1cc(NC(=O)CCN2CCOCC2)ccc1NC(=O)COc1ccc(Cl)cc1C(=O)c1cc(F)cc(F)c1			9	5	
Cc1cc(C#N)cc(C(=O)c2cc(Cl)ccc2OCC(=O)Nc2cnc(S(N)(=O)=O)cc2C)c1	2	4	7		
Cc1nc(S(N)(=O)=O)ccc1NC(=O)COc1ccc(Cl)cc1C(=O)c1cc(Cl)cc(C#N)c1	7	3	3		
Cc1cc(OCCCS(N)(=O)=O)ccc1NC(=O)COc1ccc(Cl)cc1C(=O)c1cc(F)cc(C(F)(F)F)c1		6	4	7	3

SMILES	IC50 [1] [nM]	IC50 [2] [nM]	IC50 [3] [nM]	IC50 [4] [nM]	IC50 [5] [nM]
Cc1cc(C#N)cc(C(=O)c2cc(Cl)ccc2OCC(=O)Nc2ncc(S(N)(=O)=O)cc2C)c1			93		
Cc1cc(OCCCNC(N)=O)ccc1NC(=O)COc1ccc(Cl)cc1C(=O)c1cc(F)cc(C(F)(F)F)c1		10	4	6	4
Cc1cc(S(N)(=O)=O)ccc1NC(=O)COc1ccc(Cl)cc1C(=O)c1cc(Cl)cc(Br)c1	13	6.9	6.1		
Cc1cc(S(N)(=O)=O)ccc1NC(=O)COc1ccc(Cl)cc1C(=O)c1cc(Cl)cc(C#N)c1	3.4	0.7	1		
Cc1cc(NCCCn2ccnc2)ccc1NC(=O)COc1ccc(Cl)cc1C(=O)c1cc(F)cc(F)c1			158	37	
Cc1cc(S(N)(=O)=O)ccc1NC(=O)COc1ccc(Cl)cc1C(=O)c1cc(F)cc(C(F)(F)F)c1	10.5	2.9	2	1	1.4
Cc1cc(N2CC[S+]([O-])CC2)ccc1NC(=O)COc1ccc(Cl)cc1C(=O)c1ccccc1	1400	150	100		
Cc1cc(N2CC[S+]([O-])CC2)ccc1NC(=O)COc1ccc(Cl)cc1C(=O)c1ccc(C#N)cc1	1400	355	44		
Cc1cc(S(N)(=O)=O)ccc1NC(=O)COc1ccc(Cl)cc1C(=O)c1cc(Br)cc(C(F)(F)F)c1	18	290	93		
O=C(COc1ccc(Cl)cc1C(=O)c1cc(F)cc(F)c1)Nc1ccc(Cl)nc1			67		
Cc1cc(N2CC[S+]([O-])CC2)ccc1NC(=O)COc1ccc(Cl)cc1C(=O)c1ccccc1C#N	2000	700	155		
Cc1cc(C#N)cc(C(=O)c2cc(Cl)ccc2OCC(=O)Nc2ccc(S(N)(=O)=O)nc2C)c1	3	4	6		
COc1cc(OC)cc(C(=O)c2cc(Cl)ccc2OCC(=O)Nc2ccc(S(N)(=O)=O)cc2C)c1	500	13	370		
Cc1cc(N2CC[S+]([O-])CC2)ccc1NC(=O)COc1ccc(Cl)cc1C(=O)c1cccc(C#N)c1		6	5		
O=C1Nc2ccc(Cl)cc2C(C#CC2CC2)(C(F)(F)F)O1 (single isomer, unassigned) [EFAVIRENZ]	1.8	1.6	25		
Cc1ccnc2c1NC(=O)c1cccnc1N2C1CC1 [NEVIRAPINE]	8200	10300	5800		
